Usually IC50 stands for the point on the concentration scale where inhibition reaches its midpoint. Higher therefore signals weaker potency in that assay.

SMILES strings stand for the structures.

Sequence of Sodium-dependent dopamine transporter (P23977 whole entry): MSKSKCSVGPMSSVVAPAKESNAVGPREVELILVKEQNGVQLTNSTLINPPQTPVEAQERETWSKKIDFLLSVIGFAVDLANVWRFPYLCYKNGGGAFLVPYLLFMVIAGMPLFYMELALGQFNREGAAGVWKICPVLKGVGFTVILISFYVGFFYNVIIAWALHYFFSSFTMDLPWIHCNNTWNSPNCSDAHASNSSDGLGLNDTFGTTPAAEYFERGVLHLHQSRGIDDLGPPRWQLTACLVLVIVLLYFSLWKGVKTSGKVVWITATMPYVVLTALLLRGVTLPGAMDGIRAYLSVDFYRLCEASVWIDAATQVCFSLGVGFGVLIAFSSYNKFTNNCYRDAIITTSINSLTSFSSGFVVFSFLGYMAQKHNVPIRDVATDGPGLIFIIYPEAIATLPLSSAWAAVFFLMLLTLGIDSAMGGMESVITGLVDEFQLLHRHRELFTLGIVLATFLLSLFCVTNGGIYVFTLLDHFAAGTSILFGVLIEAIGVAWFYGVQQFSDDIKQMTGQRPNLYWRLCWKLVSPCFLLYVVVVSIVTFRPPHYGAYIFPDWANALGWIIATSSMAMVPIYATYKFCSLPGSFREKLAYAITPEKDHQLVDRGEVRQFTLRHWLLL

This test concerns the target Sodium-dependent dopamine transporter (Rattus norvegicus, UniProt P23977). Put plainly: Inhibition of [3H]3-beta-(p-fluorophenyl)tropane-2beta-carboxylic acid methyl ester binding to Dopamine transporter in rat striatal membranes. It is filed as cell membranes, Membrane. A digest of the protocol:
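Male Sprague-Dawley rat (250-350 g) striata, frozen at -70 °C, homogenized in 10 mM phosphate buffer pH 7.4 with 0.32 M sucrose; 40000g pellet washed, resuspended at 1.0 mg/mL tissue. 0.5 nM [3H]-23 incubated 2 h on ice; filtration onto polyethylenimine-soaked GF/B filters, scintillation counting. IC50 from 10-12-point competition curves, 3-4 assays.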
`CN1[C@@H]2CC[C@H]1C[C@H](OC(=O)c1ccccc1)C2`: the IC50 turned out to be 5180 nM.

As to `CN1C2CC[C@@H]1C[C@H](OC(=O)c1ccccc1)C2C(=O)OCCc1ccccc1` (stereo partly drawn), the IC50 worked out at 248 nM.

In the case of `CN1C2CC[C@@H]1C[C@H](OC(=O)c1ccccc1)C2C(=O)OCCCc1ccccc1` (stereo partly drawn), the IC50 was 139 nM.

Turning to `CCCOC(=O)C1C2CC[C@H](C[C@@H]1OC(=O)c1ccccc1)N2C` (stereo partly drawn), the IC50 came to 191 nM.

Turning to `CN1C2CC[C@@H]1C[C@H](OC(=O)c1ccccc1)C2C(=O)OCc1ccccc1` (stereo partly drawn), the IC50 was 257 nM.

With `CCOC(=O)C1C2CC[C@H](C[C@@H]1OC(=O)c1ccccc1)N2C` (stereo partly drawn), the IC50 worked out at 130 nM.

With `CN1C2CC[C@@H]1C[C@H](OC(=O)c1ccccc1)C2CO` (stereo partly drawn), the IC50 was determined as 561 nM.

In turn, `CN1C2CC[C@@H]1C[C@H](OC(=O)c1ccccc1)C2C(=O)Oc1ccccc1` (stereo partly drawn) showed an IC50 of 112 nM.

Regarding `CN1C2CC[C@@H]1C[C@H](OC(=O)c1ccccc1)C2C(=O)OCCc1ccc(N)cc1` (stereo partly drawn), the IC50 turned out to be 72 nM.

The compound `CCOC(=O)CCC(=O)Nc1ccc(CCOC(=O)C2C3CC[C@H](C[C@@H]2OC(=O)c2ccccc2)N3C)cc1` (stereo partly drawn) displayed an IC50 of 86 nM.

`CN1C2CC[C@@H]1C[C@H](OC(=O)c1ccccc1)C2C(=O)OCCc1ccc([N+](=O)[O-])cc1` (stereo partly drawn) returned an IC50 of 601 nM.

`CN1C2CC[C@@H]1C[C@H](OC(=O)c1ccccc1)C2C(=O)OCCc1ccc(Cl)cc1` (stereo partly drawn): the 50% inhibitory concentration (IC50) was found to be 271 nM.

Consider `CC(=O)OCC1C2CC[C@H](C[C@@H]1OC(=O)c1ccccc1)N2C` (stereo partly drawn), for which the 50% inhibitory concentration (IC50) is 272 nM.

`CN1C2CC[C@@H]1C[C@H](OC(=O)c1ccccc1)C2C(=O)OCCc1ccc(N=C=S)cc1` (stereo partly drawn): the IC50 was 196 nM.

`CN1C2CC[C@@H]1C[C@H](OC(=O)c1ccccc1)C2C(=O)OCCc1ccc(NC(=O)CBr)cc1` (stereo partly drawn) returned an IC50 of 61 nM.

Consider `CNC(=O)C1C2CC[C@H](C[C@@H]1OC(=O)c1ccccc1)N2C` (stereo partly drawn), for which the IC50 was 3180 nM.

`CN1C2CC[C@@H]1C[C@H](OC(=O)c1ccccc1)C2C(=O)OCCc1ccc(N=[N+]=[N-])cc1` (stereo partly drawn) returned an IC50 of 227 nM.

With `CN1C2CC[C@@H]1C[C@H](OC(=O)c1ccccc1)C2C(=O)OC/C=C/c1ccccc1` (stereo partly drawn), the IC50 stood at 371 nM.

The values above are taken from ChEMBL document CHEMBL1126011 (J Med Chem, 1992).
